43 molecules from ChEMBL document CHEMBL4406800, “Discovery of Potent Protease-Activated Receptor 4 Antagonists with in Vivo Antithrombotic Efficacy” (J Med Chem, 2019) can be followed below.

The target in data set [1] is T1, Proteinase-activated receptor 4 (Homo sapiens, UniProt Q96RI0).
T1 sequence (Q96RI0 whole entry): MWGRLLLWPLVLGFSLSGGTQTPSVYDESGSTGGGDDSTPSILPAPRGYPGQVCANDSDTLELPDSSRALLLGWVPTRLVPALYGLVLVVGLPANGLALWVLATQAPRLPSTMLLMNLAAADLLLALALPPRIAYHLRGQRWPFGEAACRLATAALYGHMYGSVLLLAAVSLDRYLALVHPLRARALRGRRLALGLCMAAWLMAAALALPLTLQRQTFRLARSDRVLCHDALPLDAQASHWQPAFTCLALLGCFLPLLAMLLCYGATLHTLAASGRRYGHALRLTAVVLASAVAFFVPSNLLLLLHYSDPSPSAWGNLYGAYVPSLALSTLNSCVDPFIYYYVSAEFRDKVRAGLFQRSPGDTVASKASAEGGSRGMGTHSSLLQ
Kind of data set: Antagonist activity at full-length human PAR4 expressed in HEK293 cells assessed as inhibition of AYPGKF-induced intracellular calcium mobilization preincubated for 30 mins followed by AYPGKF addition and measured by calcium indicator-based FLIPR assay. Format: functional, cell-based.

The nature of data set [2]: Stability in human liver microsomes assessed as parent compound remaining measured after 10 mins. Format: ADME, Microsome. The following applies: for remaining at 10 min: liver microsomes, read-out: Stability; for Stability: microsomes, 10 min. Background: Liver microsomes are vesicles of endoplasmic reticulum, rich in cytochrome P450 enzymes.
Data set [3] can be described thus: Stability in rat liver microsomes assessed as parent compound remaining measured after 10 mins. The class given is ADME, Microsome. The note with it: read-out: Stability.
Data set [4] is described as follows: Half life in human liver microsomes. Format: ADME, Microsome. The note with it: for t1/2: microsomes.
Data set [5] in a line: Half life in rat liver microsomes. Format: ADME, Microsome.
Data set [6] can be described thus: Clearance in rat at 2 mg/kg, po or 0.5 mg/kg, iv administered as infusion for 10 mins. Format: ADME, organism-based. The note with it: in vivo.
A short description of data set [7]: Half life in rat at 2 mg/kg, po or 0.5 mg/kg, iv administered as infusion for 10 mins. The class given is ADME, organism-based. The following applies: in vivo.
A short description of data set [8]: Oral bioavailability in rat at 2 mg/kg. Format: ADME, organism-based. The following applies: in vivo. The procedure, abridged: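 Rat dosing: iv 0.5 mpk as a 10 min infusion in 25/75 propylene glycol/PEG400 at 2 ml/kg. po 2 mpk in 5/5/90 EtOH/TPGS/PEG300 at 5 mL/kg.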

A word on the IC50: it is the midpoint of a concentration-inhibition curve. For the molecule `CCSc1nn2cc(-c3cc4ccccc4o3)nc2s1`, the IC50 in data set [1] came to 2900 nM. Also, the remaining at 10 min was found to be 45% in data set [2] and 35% in data set [3].

As to `CCOc1nn2cc(-c3cc4ccccc4o3)nc2s1`, in data set [1], the IC50 is 67 nM. Besides, the figures for the remaining at 10 min in data set [2] and in data set [3] were 57% and 37%, respectively.

Regarding `COc1cc(OCc2ccccc2Cl)c2cc(-c3cn4nc(OC)sc4n3)oc2c1`, the IC50 in data set [1] turned out to be 2.3 nM. For the same molecule, the remaining at 10 min in data set [2] worked out at 95%; in data set [3], 78%.

As for `COc1cc(OCc2cccc(C#N)c2)c2cc(-c3cn4nc(OC)sc4n3)oc2c1`, the IC50 in data set [1] amounted to 0.98 nM. The remaining at 10 min in data set [2] came out at 100%.

Take `c1ccc(Sc2nn3cc(-c4cc5ccccc5o4)nc3s2)cc1`: the IC50 in data set [1] worked out at 1900 nM.

For the molecule `COc1cc(OCc2ccccc2OC)c2cc(-c3cn4nc(OC)sc4n3)oc2c1`, the IC50 in data set [1] came out at 19 nM. Besides, the remaining at 10 min was 82% in data set [2] and 28% in data set [3].

Turning to `COc1cc(OCc2cccc(COc3ccccc3)c2)c2cc(-c3cn4nc(OC)sc4n3)oc2c1`, the IC50 in data set [1] stood at 3.2 nM. Also, the remaining at 10 min in data set [2] was determined as 86%; in data set [3], 64%.

As usually defined, the half-life is how long it takes for the measured level to halve. Read a high half-life as slow decline. The bioavailability is the share of a dose that reaches the circulation, judged against a reference dose that is usually intravenous. A higher bioavailability goes with good availability. For the molecule `COc1cc(OC)c2cc(-c3cn4nc(OC)sc4n3)oc2c1`, the Stability in data set [2] was found to be 86%. Also, the remaining at 10 min in data set [3] was 70%. In data set [4], the t1/2 is 17 min. Besides, the half-life in data set [5] was 22 min; in data set [7], 192 min. Further, the clearance in data set [6] was determined as 33 mL/min/kg. This molecule also yielded a bioavailability in data set [8] of 1%.

With `COc1ccc2cc(-c3cn4nc(OC)sc4n3)oc2c1`, the remaining at 10 min came to 57% in data set [2] and 55% in data set [3].

On to `COc1nn2cc(-c3cc4c(OC)cccc4o3)nc2s1`, for which, in data set [1], the IC50 amounted to 7.6 nM. Besides, the remaining at 10 min in data set [2] was 40%; in data set [3], 42%.

`COc1cc(OCCc2ccccc2)c2cc(-c3cn4nc(OC)sc4n3)oc2c1`: in data set [1], the IC50 is 1.1 nM. Moreover, the remaining at 10 min came to 89% in data set [2] and 43% in data set [3].

Regarding `COc1cc(OCc2ccc(Cl)cc2)c2cc(-c3cn4nc(OC)sc4n3)oc2c1`, in data set [1], the IC50 was found to be 11 nM.

In the case of `COc1cc(OCc2cccc(C(F)(F)F)c2)c2cc(-c3cn4nc(OC)sc4n3)oc2c1`, the IC50 in data set [1] was 3.1 nM. For the same molecule, the remaining at 10 min amounted to 93% in data set [2] and 79% in data set [3].

Regarding `COc1cc(OCc2ccccc2C(F)(F)F)c2cc(-c3cn4nc(OC)sc4n3)oc2c1`, in data set [1], the IC50 came out at 3.4 nM.

Regarding `COc1nn2cc(-c3cc4c(OC)ccc(OC)c4o3)nc2s1`, the remaining at 10 min was found to be 55% in data set [2] and 28% in data set [3].

Regarding `COc1cc(OCc2ccc(OCc3ccccc3)cc2)c2cc(-c3cn4nc(OC)sc4n3)oc2c1`, in data set [1], the IC50 turned out to be 1.3 nM. The remaining at 10 min in data set [2] is 88%; in data set [3], 84%.

As to `COc1nn2cc(-c3cc4c(OCc5ccccc5)cccc4o3)nc2s1`, the 50% inhibitory concentration (IC50) in data set [1] was 24 nM. In addition, the remaining at 10 min in data set [2] was 85%; in data set [3], 75%.

As for `COc1cc(OCc2cccc(Sc3ccccc3)c2)c2cc(-c3cn4nc(OC)sc4n3)oc2c1`, in data set [1], the 50% inhibitory concentration (IC50) was found to be 0.89 nM. In addition, the remaining at 10 min worked out at 80% in data set [2] and 45% in data set [3].

For `COc1nn2cc(-c3cc4ccccc4o3)nc2s1`, the half-maximal inhibitory concentration (IC50) in data set [1] is 4 nM. Also, the Stability in data set [2] was 80%. Also, the remaining at 10 min in data set [3] was determined as 31%. Also, in data set [4], the t1/2 amounted to 6.9 min.

Consider `COc1cc(OCc2ccccc2C)c2cc(-c3cn4nc(OC)sc4n3)oc2c1`, for which the IC50 in data set [1] worked out at 1.6 nM. For the same molecule, the remaining at 10 min was 90% in data set [2] and 46% in data set [3].

As to `COc1nn2cc(-c3cc4ccc(OCc5ccccc5)cc4o3)nc2s1`, the remaining at 10 min in data set [2] was found to be 94%; in data set [3], 68%.

Regarding `COc1cc(OCc2ccccc2OCc2ccccc2)c2cc(-c3cn4nc(OC)sc4n3)oc2c1`, the IC50 in data set [1] came out at 3.2 nM. Further, the remaining at 10 min in data set [2] came out at 94%; in data set [3], 22%.

As for `COc1cc(OCCOCc2ccccc2)c2cc(-c3cn4nc(OC)sc4n3)oc2c1`, in data set [1], the IC50 was 1.8 nM. In addition, the remaining at 10 min in data set [2] came out at 75%; in data set [3], 25%.

Take `COc1cc(OCc2ccc(C(F)(F)F)cc2)c2cc(-c3cn4nc(OC)sc4n3)oc2c1`: in data set [1], the IC50 amounted to 4.3 nM. The remaining at 10 min in data set [2] was found to be 79%; in data set [3], 90%.

On to `COc1cccc(COc2cc(OC)cc3oc(-c4cn5nc(OC)sc5n4)cc23)c1`, for which the IC50 in data set [1] stood at 9.4 nM. For the same molecule, the remaining at 10 min in data set [2] was 69%; in data set [3], 34%.

On to `CSc1nn2cc(-c3cc4ccccc4o3)nc2s1`, for which the half-maximal inhibitory concentration (IC50) in data set [1] stood at 11 nM. The remaining at 10 min in data set [2] came to 25%; in data set [3], 4%. This molecule gave a half-life in data set [4] (liver microsomes) of 5.4 min.

Consider `COc1cc(OCc2cccc(Cl)c2)c2cc(-c3cn4nc(OC)sc4n3)oc2c1`, for which the IC50 in data set [1] is 3.3 nM. For the same molecule, the remaining at 10 min was found to be 82% in data set [2] and 79% in data set [3].

Turning to `CS(=O)(=O)c1nn2cc(-c3cc4ccccc4o3)nc2s1`, the half-inhibitory concentration (IC50) in data set [1] was 820 nM.

Turning to `COc1cc(OCc2cccc(CO)c2)c2cc(-c3cn4nc(OC)sc4n3)oc2c1`, in data set [1], the IC50 came out at 27 nM.

As to `COc1cc(OCc2cccc(CCc3ccccc3)c2)c2cc(-c3cn4nc(OC)sc4n3)oc2c1`, in data set [1], the IC50 amounted to 2.4 nM. Also, the remaining at 10 min in data set [2] came to 99%; in data set [3], 68%.

Regarding `COc1cc(OCc2ccccc2)c2cc(-c3cn4nc(OC)sc4n3)oc2c1`, the bioavailability in data set [8] came out at 27%.

As to `COc1nn2cc(-c3cc4ccc(OC)c(OC)c4o3)nc2s1`, the results for the remaining at 10 min in data set [2] and in data set [3] were 20% and 3%, respectively.

Regarding `COc1ccc(COc2cc(OC)cc3oc(-c4cn5nc(OC)sc5n4)cc23)cc1`, the IC50 in data set [1] was 1.6 nM. Also, the remaining at 10 min in data set [2] turned out to be 73%; in data set [3], 64%.

With `CNc1nn2cc(-c3cc4ccccc4o3)nc2s1`, the IC50 in data set [1] came to 110 nM. Moreover, the remaining at 10 min in data set [2] worked out at 65%; in data set [3], 2%.

Turning to `COc1ccc2oc(-c3cn4nc(OC)sc4n3)cc2c1`, the remaining at 10 min in data set [2] is 30%; in data set [3], 38%.

`c1ccc2oc(-c3cn4nc(C5CC5)sc4n3)cc2c1`: in data set [1], the 50% inhibitory concentration (IC50) turned out to be 530 nM. The remaining at 10 min worked out at 62% in data set [2] and 53% in data set [3].

Take `CCc1nn2cc(-c3cc4ccccc4o3)nc2s1`: the IC50 in data set [1] is 38 nM. For the same molecule, the remaining at 10 min in data set [2] came out at 30%; in data set [3], 3%.

Consider `COc1cc(OCc2cccc(O)c2)c2cc(-c3cn4nc(OC)sc4n3)oc2c1`, for which the IC50 in data set [1] is 3.1 nM. Besides, the figures for the remaining at 10 min in data set [2] and in data set [3] were 97% and 49%, respectively.

In the case of `COc1cc(OCCOc2ccccc2)c2cc(-c3cn4nc(OC)sc4n3)oc2c1`, the half-maximal inhibitory concentration (IC50) in data set [1] came to 0.81 nM. The remaining at 10 min is 65% in data set [2] and 36% in data set [3].

On to `COc1cc(OCc2cccc(Oc3ccccc3)c2)c2cc(-c3cn4nc(OC)sc4n3)oc2c1`, for which, in data set [1], the IC50 stood at 1.2 nM. The figures for the remaining at 10 min in data set [2] and in data set [3] were 86% and 42%, respectively.

Regarding `CC(C)Oc1nn2cc(-c3cc4ccccc4o3)nc2s1`, the IC50 in data set [1] was found to be 760 nM.

For `Cc1nn2cc(-c3cc4ccccc4o3)nc2s1`, in data set [1], the IC50 worked out at 37 nM. For the same molecule, the remaining at 10 min is 20% in data set [2] and 4% in data set [3].

For `COc1nn2cc(-c3cc4cccc(OC)c4o3)nc2s1`, the IC50 in data set [1] turned out to be 2.8 nM. For the same molecule, the remaining at 10 min in data set [2] was found to be 25%; in data set [3], 11%.
